# In ChEMBL document CHEMBL3997782, “Methoxylated 2'-hydroxychalcones as antiparasitic hit compounds” (Eur J Med Chem, 2017):
# Legend:
# [1] = tested on: Trypanosoma brucei brucei; test: Anti-parasitic activity against bloodstream form of Trypanosoma brucei brucei Lister 427 after 72 hrs by resazurin-based assay; type: functional; conditions: Lister 427, 72 h
# Summary of the method: (§1)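 Bloodstream-form T. brucei, modified resazurin-based viability assay. EC50 is the arithmetic mean of at least two independent determinations, each run in triplicate.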
# Cytochrome P450 2D6 = Cytochrome P450 2D6 (Homo sapiens, UniProt P10635); test: Inhibition of human CYP2D6 expressed in baculovirus-infected insect cells using Luciferin-ME EGE as substrate in presence of NADPH by P450-Glo luminescence assay; type: ADME
# Summary of the method: (§2)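 CYP enzymes as microsomal preparations from baculovirus-infected insect cells, run on the P450-Glo luminogenic substrate platform. A fall in light output indicates inhibition.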
# Cytochrome P450 2C19 = Cytochrome P450 2C19 (Homo sapiens, UniProt P33261); test: Inhibition of human CYP2C19 expressed in baculovirus-infected insect cells using Luciferin-H EGE as substrate in presence of NADPH by P450-Glo luminescence assay; type: ADME; summary of the method: as §2
# [2] = Cytotoxicity against human A549 cells assessed as cell growth by Cell titer-Glo assay; type: cell-based
# Summary of the method: (§3)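 A549 and WI-38 cells grown in DMEM with 10% v/v FCS, streptomycin 100 µg/ml and penicillin G 100 U/ml. Cell number read as cellular ATP by CellTiter-Glo luminescence. Growth 60–100% scored non-cytotoxic, 0–60% cytostatic, below 0 cytotoxic.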
# Cytochrome P450 1A2 = target: T1, Cytochrome P450 1A2 (Homo sapiens, UniProt P05177); test: Inhibition of human CYP1A2 expressed in baculovirus-infected insect cells using Luciferin-1A2 as substrate in presence of NADPH by P450-Glo luminescence assay; type: ADME; summary of the method: as §2
# T1 sequence (P05177 whole entry): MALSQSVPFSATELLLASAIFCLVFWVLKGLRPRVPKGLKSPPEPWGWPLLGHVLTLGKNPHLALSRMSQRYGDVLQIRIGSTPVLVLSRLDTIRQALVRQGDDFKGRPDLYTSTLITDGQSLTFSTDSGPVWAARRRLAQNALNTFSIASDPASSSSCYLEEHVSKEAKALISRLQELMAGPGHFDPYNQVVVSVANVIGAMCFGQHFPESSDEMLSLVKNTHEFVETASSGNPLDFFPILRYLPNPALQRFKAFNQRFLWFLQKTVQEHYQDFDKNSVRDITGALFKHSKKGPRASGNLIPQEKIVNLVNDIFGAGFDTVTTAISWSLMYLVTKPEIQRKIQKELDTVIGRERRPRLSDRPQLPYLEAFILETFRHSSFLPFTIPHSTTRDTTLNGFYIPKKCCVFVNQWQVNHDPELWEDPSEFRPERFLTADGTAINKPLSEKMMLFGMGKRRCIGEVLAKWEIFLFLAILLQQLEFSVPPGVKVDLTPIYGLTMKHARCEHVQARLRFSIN
# [3] = Selectivity index, ratio of CC50 for human THP1 cells to EC50 for anti-parasitic activity against Leishmania infantum amastigotes infected in human THP1 cells; type: toxicity, cell-based; conditions: THP-1 cells, read-out: Ratio CC50/EC50
# Summary of the method: (§4)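 SI = CC50 in PMA-differentiated THP-1 macrophages (MTT) divided by the antiparasitic EC50.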
# CYP2C9 = CYP2C9 (Homo sapiens, UniProt P11712); test: Inhibition of human CYP2C9 expressed in baculovirus-infected insect cells at 10 uM using Luciferin-H as substrate in presence of NADPH by P450-Glo luminescence assay relative to control; conditions: probe Luciferin-H
# Leishmania infantum [4] = test: Anti-parasitic activity against Leishmania infantum amastigotes infected in human THP1 cells after 5 days by Giemsa staining based assay; type: functional, cell-based; conditions: THP-1, 120 h
# Summary of the method: (§5)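 Intracellular L. infantum amastigotes in host cells, imaged by high-content automated imaging. Host cell number, infected cells and parasites per infected cell were counted. Infection Ratio = infected cells / total cells.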
# [5] = Cytotoxicity against human […] cells assessed as cell growth at 10 uM by Cell titer-Glo assay relative to control; type: cell-based; conditions: WI-38 cells, read-out: Activity; summary of the method: as §3
# Aurora kinase B = Aurora kinase B (Homo sapiens, UniProt Q96GD4); test: Inhibition of N-terminal-GST-tagged recombinant full length human Aurora B expressed in baculovirus infected Sf9 cells at 10 uM using native Swine Myelin Basic Protein as substrate measured after 60 mins by ADP-Glo assay relative to control; conditions: probe native Swine Myelin Basic Protein
# Summary of the method: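 Aurora B kinase activity measured by ADP-Glo, which detects ADP formed through a coupled luciferase luminescence read-out.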
# [6] = Selectivity index, ratio of CC50 for human THP1 cells to EC50 for anti-parasitic activity against bloodstream form of Trypanosoma brucei brucei Lister 427; type: toxicity; conditions: THP-1 cells, read-out: Ratio CC50/EC50; summary of the method: as §4
# hERG (KCNH2) = hERG (KCNH2) (Homo sapiens, UniProt Q12809); test: Inhibition of human ERG at 10 uM by Tracer Red dye based fluorescence polarization assay relative to control; conditions: probe Tracer Red dye
# CYP2D6 = CYP2D6 (Homo sapiens, UniProt P10635); test: Inhibition of human CYP2D6 expressed in baculovirus-infected insect cells at 10 uM using Luciferin-ME EGE as substrate in presence of NADPH by P450-Glo luminescence assay relative to control; type: ADME; conditions: probe Luciferin-ME EGE; summary of the method: as §2
# Trypanosoma cruzi [7] = test: Anti-parasitic activity against Trypanosoma cruzi Y promastigotes infected in HG39 cells at 10 uM by qPCR analysis relative to control; type: functional, cell-based; conditions: in the assay text read “trypomastigotes” for “promastigotes”
# Summary of the method: (§6)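 Confluent HG39 cells (3 x 10^6 per well) infected at a 1:1 ratio with blood-derived T. cruzi Y strain trypomastigotes. Growth inhibition was read as parasite gDNA by TaqMan probe-based quantitative real-time PCR.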
# [8] = tested on: Trypanosoma brucei brucei; test: Anti-parasitic activity against bloodstream form of Trypanosoma brucei brucei Lister 427 at 10 uM after 72 hrs by resazurin-based assay relative to control; type: functional; conditions: Lister 427, 72 h; summary of the method: as §1
# [9] = Lipophilicity, log P of the compound; type: physicochemical; conditions: octanol/water
# [10] = Cytotoxicity against human A549 cells assessed as cell growth at 10 uM by Cell titer-Glo assay relative to control; type: cell-based; conditions: read-out: Activity; summary of the method: as §3
# [11] = Cytotoxicity against human THP1 cells by MTT assay; type: cell-based; conditions: THP-1 cells
# Summary of the method: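 THP-1 cells differentiated to macrophages with PMA, viability read by colorimetric MTT. CC50 and NOAEL are the arithmetic mean of at least two independent determinations, each run in triplicate.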
# Leishmania infantum [12] = test: Anti-parasitic activity against Leishmania infantum amastigotes infected in human THP1 cells at 50 uM after 5 days by Giemsa staining based assay relative to control; type: functional, cell-based; conditions: THP-1, 120 h; summary of the method: as §5
# CYP3A4 = CYP3A4 (Homo sapiens, UniProt P08684); test: Inhibition of human CYP3A4 expressed in baculovirus-infected insect cells at 10 uM using Luciferin-PFBE as substrate in presence of NADPH by P450-Glo luminescence assay relative to control; type: ADME; conditions: probe Luciferin-PFBE
# 786-0 = test: Mitochondrial toxicity in human 786-O cells at 10 uM by mitotracker red chloromethyl-Xrosamine staining based-uptake method relative to control; type: cell-based; conditions: 786-0, 10 µM
# Summary of the method: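 786-O renal carcinoma cells kept in RPMI-1640 with 2 mM glutamine, 10% v/v FCS, streptomycin 100 µg/ml and penicillin G 100 U/ml. Mitochondrial toxicity monitored by MitoTracker Red CMXRos uptake with high-content imaging.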
# CYP1A2 = target: T2, CYP1A2 (Homo sapiens, UniProt P05177); test: Inhibition of human CYP1A2 expressed in baculovirus-infected insect cells at 10 uM using Luciferin-1A2 as substrate in presence of NADPH by P450-Glo luminescence assay relative to control; type: ADME; conditions: probe Luciferin-1A2; summary of the method: as §2
# T2 sequence (P05177 whole entry): T1 sequence (P05177 whole entry)
# CYP2C19 = CYP2C19 (Homo sapiens, UniProt P33261); test: Inhibition of human CYP2C19 expressed in baculovirus-infected insect cells at 10 uM using Luciferin-H EGE as substrate in presence of NADPH by P450-Glo luminescence assay relative to control; type: ADME; conditions: probe Luciferin-H EGE; summary of the method: as §2
# Trypanosoma cruzi [13] = test: Anti-parasitic activity against Trypanosoma cruzi Y promastigotes infected in HG39 cells by qPCR analysis; type: functional, cell-based; conditions: in the assay text read “trypomastigotes” for “promastigotes”; summary of the method: as §6
# Trypanosoma brucei = test: Anti-parasitic activity against Trypanosoma brucei 427; type: functional
# CYP2C9, sequence (P11712 whole entry): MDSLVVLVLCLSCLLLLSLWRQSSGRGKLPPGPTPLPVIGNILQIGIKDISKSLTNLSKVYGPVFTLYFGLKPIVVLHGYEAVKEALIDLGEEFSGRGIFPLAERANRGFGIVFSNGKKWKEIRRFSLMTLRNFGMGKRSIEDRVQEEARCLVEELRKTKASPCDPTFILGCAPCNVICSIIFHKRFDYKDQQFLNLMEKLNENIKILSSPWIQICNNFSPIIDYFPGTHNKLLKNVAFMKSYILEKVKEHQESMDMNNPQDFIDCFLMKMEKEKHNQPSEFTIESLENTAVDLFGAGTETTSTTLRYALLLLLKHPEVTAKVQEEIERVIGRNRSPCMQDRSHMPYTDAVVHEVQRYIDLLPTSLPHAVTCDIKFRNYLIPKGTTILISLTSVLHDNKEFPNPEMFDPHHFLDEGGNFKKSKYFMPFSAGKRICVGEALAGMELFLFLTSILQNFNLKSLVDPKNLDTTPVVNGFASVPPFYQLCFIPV
# CYP2D6, sequence (P10635 whole entry): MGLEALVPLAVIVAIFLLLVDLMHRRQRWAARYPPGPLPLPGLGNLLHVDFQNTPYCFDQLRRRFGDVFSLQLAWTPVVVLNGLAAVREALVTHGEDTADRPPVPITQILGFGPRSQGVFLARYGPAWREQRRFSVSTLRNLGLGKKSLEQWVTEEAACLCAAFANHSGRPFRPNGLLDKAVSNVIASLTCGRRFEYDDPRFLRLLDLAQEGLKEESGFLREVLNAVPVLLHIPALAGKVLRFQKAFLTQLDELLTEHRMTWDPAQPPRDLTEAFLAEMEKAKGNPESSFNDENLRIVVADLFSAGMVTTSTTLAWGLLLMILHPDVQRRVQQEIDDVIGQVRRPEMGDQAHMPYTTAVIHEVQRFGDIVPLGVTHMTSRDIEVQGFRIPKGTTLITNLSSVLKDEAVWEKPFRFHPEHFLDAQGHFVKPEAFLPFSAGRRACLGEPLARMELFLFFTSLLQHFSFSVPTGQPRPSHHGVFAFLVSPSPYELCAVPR
# CYP3A4, sequence (P08684 whole entry): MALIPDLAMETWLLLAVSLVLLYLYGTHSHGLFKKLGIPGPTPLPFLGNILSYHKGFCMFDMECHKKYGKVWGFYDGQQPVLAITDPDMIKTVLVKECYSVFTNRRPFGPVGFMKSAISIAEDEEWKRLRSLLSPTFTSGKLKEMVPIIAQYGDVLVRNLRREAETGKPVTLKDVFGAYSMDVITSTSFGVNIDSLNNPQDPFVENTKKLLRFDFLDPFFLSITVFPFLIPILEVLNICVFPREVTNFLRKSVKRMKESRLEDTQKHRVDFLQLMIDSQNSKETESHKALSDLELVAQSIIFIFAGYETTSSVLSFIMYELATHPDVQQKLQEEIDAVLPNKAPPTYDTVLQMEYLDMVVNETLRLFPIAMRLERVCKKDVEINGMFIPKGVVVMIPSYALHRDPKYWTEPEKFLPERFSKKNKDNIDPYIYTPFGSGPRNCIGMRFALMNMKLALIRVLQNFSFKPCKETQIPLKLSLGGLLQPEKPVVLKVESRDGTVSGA
# Aurora kinase B, sequence (Q96GD4 whole entry): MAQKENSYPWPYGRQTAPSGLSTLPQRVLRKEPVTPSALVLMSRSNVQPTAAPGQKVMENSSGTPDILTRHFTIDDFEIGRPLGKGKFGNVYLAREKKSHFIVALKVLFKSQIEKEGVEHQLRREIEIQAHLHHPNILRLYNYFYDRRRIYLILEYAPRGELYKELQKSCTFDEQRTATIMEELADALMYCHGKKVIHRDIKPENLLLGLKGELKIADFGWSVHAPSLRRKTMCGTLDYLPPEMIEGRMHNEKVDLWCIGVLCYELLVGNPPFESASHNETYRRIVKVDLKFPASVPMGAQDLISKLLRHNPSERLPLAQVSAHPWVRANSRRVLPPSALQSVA
# hERG (KCNH2), sequence (Q12809 whole entry): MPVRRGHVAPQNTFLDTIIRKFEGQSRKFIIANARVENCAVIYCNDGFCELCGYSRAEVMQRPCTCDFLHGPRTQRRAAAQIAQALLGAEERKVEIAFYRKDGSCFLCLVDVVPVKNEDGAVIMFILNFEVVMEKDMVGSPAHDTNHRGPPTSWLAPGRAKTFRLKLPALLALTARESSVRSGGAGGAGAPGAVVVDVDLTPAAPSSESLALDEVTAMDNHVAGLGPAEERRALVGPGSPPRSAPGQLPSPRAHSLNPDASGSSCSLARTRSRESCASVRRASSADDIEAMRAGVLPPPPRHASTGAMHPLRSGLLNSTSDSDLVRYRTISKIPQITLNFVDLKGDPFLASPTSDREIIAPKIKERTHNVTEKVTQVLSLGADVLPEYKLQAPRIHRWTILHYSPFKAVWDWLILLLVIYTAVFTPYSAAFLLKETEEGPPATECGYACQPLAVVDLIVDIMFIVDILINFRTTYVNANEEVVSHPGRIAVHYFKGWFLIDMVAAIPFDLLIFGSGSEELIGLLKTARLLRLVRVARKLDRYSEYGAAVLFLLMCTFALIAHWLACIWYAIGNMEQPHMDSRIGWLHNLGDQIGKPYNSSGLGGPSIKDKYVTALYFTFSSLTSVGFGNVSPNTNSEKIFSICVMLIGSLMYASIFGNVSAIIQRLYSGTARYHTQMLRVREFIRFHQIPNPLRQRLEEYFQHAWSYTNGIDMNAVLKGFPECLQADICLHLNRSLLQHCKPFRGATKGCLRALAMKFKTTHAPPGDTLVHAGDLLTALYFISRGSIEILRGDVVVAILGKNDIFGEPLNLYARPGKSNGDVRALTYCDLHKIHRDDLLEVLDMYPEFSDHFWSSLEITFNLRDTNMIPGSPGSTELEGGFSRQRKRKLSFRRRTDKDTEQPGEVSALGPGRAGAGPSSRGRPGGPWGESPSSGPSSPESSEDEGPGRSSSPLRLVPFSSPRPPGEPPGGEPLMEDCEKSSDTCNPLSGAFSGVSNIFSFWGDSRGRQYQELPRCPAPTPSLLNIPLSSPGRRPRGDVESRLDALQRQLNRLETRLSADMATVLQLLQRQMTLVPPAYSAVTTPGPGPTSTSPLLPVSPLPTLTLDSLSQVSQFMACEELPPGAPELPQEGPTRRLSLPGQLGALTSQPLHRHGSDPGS
# CYP2C19, sequence (P33261 whole entry): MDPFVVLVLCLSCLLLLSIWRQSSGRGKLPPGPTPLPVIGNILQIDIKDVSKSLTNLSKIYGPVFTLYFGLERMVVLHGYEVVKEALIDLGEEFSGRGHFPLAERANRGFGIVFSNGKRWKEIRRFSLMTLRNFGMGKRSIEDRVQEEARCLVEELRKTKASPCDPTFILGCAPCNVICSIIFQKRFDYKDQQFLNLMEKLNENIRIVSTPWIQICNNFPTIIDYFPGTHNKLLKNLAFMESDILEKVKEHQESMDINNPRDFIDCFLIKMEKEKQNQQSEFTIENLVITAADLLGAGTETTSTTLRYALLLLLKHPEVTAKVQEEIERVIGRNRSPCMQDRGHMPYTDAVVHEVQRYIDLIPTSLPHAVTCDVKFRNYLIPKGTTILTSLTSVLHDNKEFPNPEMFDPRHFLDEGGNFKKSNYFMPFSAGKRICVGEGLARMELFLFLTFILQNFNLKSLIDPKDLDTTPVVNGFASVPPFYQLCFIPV
# Cytochrome P450 2D6, sequence (P10635 whole entry): as the sequence (P10635 whole entry) above
# Cytochrome P450 2C19, sequence (P33261 whole entry): as the sequence (P33261 whole entry) above
EC50 [1] [µM],inhibition at 10 µM (CYP2C9) [%],EC50 (Leishmania infantum [4]) [µM],"inhibition at 1 h, 10 µM (Aurora kinase B) [%]",inhibition at 10 µM (CYP2D6) [%],logP [9],inhibition at 10 µM (CYP3A4) [%],inhibition at 10 µM (CYP1A2) [%],inhibition at 10 µM (CYP2C19) [%],Compound,selectivity ratio [3],viability at 10 µM [5] [%],selectivity ratio [6],inhibition at 10 µM (hERG (KCNH2)) [%],inhibition at 10 µM (Trypanosoma cruzi [7]) [%],inhibition at 10 µM [8] [%],viability at 10 µM [10] [%],CC50 [11] [µM],inhibition at 50 µM (Leishmania infantum [12]) [%],Activity (786-0) [%],also measured
0.00155,–,–,–,–,–,–,–,–,N=C(N)c1ccc(OCCCCCOc2ccc(C(=N)N)cc2)cc1 [PENTAMIDINE],–,–,–,–,–,–,–,–,–,–,IC50 (Cytochrome P450 2D6): 24.8 µM; IC50 (Cytochrome P450 2C19): > 100 µM; GI50 [2]: > 100 µM; IC50 (Cytochrome P450 1A2): > 100 µM
–,–,–,–,–,3.9,–,–,–,COc1cc(O)c(C(=O)/C=C/c2ccccc2)c(OC)c1 [FLAVOKAWAIN B],–,–,–,–,–,–,–,–,–,–,EC50 (Trypanosoma brucei): 6.2 µM

# Second part, the molecule before the results:
Compound,EC50 [1] [µM],inhibition at 10 µM (CYP2C9) [%],EC50 (Leishmania infantum [4]) [µM],"inhibition at 1 h, 10 µM (Aurora kinase B) [%]",inhibition at 10 µM (CYP2D6) [%],logP [9],inhibition at 10 µM (CYP3A4) [%],inhibition at 10 µM (CYP1A2) [%],inhibition at 10 µM (CYP2C19) [%],selectivity ratio [3],viability at 10 µM [5] [%],selectivity ratio [6],inhibition at 10 µM (hERG (KCNH2)) [%],inhibition at 10 µM (Trypanosoma cruzi [7]) [%],inhibition at 10 µM [8] [%],viability at 10 µM [10] [%],CC50 [11] [µM],inhibition at 50 µM (Leishmania infantum [12]) [%],Activity (786-0) [%],also measured
COc1cc(O)c(C(=O)/C=C/c2cc(OC)c(OC)c(OC)c2)cc1OC,7.4,27,22.2,-4.2,-24.9,3.5,18.7,-3.1,75.7,> 2,88.5,≥ 3,7.1,0,91,115,> 25,88,10,–
COc1ccc(C(=O)/C=C/c2cc(OC)c(OC)c(OC)c2)c(O)c1,–,57.6,30.6,-23.6,65.1,3.49,-10,1.2,67.5,> 1.6,78.1,–,34.7,60,–,127,> 100,71,1.1,EC50 (Trypanosoma cruzi [13]): < 10 µM
COc1ccc(O)c(C(=O)/C=C/c2cc(OC)c(OC)c(OC)c2)c1,4.4,60.9,42.4,-8.1,88.3,3.47,-3.1,13.3,84.6,> 1,73.9,≥ 6,9.5,1,100,108,> 25,43,-6.4,–
